High-throughput results: PubChem, several laboratories
HCV NS3 hel inh – HCV NS3 helicase inhibition. NS3 helicase DNA unwinding, Cy5 molecular beacon fluorescence. inhibition, % at 10.9 µM. 290,000 compounds, 0.56% hits;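 active = inhibition above the mean of all tested compounds plus 3 SD, set per campaign, cut at about 35% in these data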
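Assay system: hepatitis C virus NS3 helicase domain fragment enzyme. Also added: annealed dual-labelled DNA beacon duplex, ATP-started. Timing: 1 h reaction at 25 °C, ATP-initiated. Technique: Cy5 fluorescence at 0 and 60 min, beacon hairpin quenching. Evaluation: % inhibition of unwinding. Replication: one well per compound.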
FID counter – displaces DNA intercalator in HCV helicase counter-screen; DNA fluorescent intercalator displacement, fluorescence; inhibition, % at 7.9 µM; 290,000 compounds, 0.17% hits; AID 1845; in the data active = inhibition above about 37%;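 note: higher means more ethidium bromide displaced from hairpin DNA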
HCV core dimer – blocks dimerization of HCV core protein; TR-FRET GST/Flag-core106 dimerization, 1536-well; 300,000 compounds, 0.33% hits; inhibition, % at 5 µM;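 active = inhibition above the mean of all tested compounds plus 3 SD, set per screening campaign, cut at about 45% in these data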
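Assay system: GST-tagged and Flag-tagged HCV core protein residues 1-106 / Times: compound-protein-antibody incubation 4 h at 22.5 °C / Signal: time-resolved FRET, ex 340 nm, em 617 and 671 nm / Evaluation: % inhibition based on acceptor/donor emission ratio / Benchmarks: wells lacking GST-core106 and wells with excess unlabelled core106 / Repeats: singlicate, one well per compound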
GRK2 inh – inhibitors of human GRK2 displacing RNA aptamer | inhibition of aptamer binding, % at 10 µM | P25098 | bead flow cytometry, FAM-aptamer displacement from GRK2 | 330,000 compounds, 0.59% hits;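 active = inhibition of aptamer binding above 40%, roughly 3 SD of noise, on plates passing a quality check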;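 note: median bead fluorescence of bound FAM aptamer so fluorescent compounds give negative values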
DAGLB inh – blocks human DAGLB lipase activity | 340,000 compounds, 0.059% hits | inhibition, % at 5.17 µM | HEK293T DAGLB membrane lysate, EnzChek fluorogenic substrate; in the data active = inhibition above about 34%
Target sequence (Q8NCG7 whole entry, looked up): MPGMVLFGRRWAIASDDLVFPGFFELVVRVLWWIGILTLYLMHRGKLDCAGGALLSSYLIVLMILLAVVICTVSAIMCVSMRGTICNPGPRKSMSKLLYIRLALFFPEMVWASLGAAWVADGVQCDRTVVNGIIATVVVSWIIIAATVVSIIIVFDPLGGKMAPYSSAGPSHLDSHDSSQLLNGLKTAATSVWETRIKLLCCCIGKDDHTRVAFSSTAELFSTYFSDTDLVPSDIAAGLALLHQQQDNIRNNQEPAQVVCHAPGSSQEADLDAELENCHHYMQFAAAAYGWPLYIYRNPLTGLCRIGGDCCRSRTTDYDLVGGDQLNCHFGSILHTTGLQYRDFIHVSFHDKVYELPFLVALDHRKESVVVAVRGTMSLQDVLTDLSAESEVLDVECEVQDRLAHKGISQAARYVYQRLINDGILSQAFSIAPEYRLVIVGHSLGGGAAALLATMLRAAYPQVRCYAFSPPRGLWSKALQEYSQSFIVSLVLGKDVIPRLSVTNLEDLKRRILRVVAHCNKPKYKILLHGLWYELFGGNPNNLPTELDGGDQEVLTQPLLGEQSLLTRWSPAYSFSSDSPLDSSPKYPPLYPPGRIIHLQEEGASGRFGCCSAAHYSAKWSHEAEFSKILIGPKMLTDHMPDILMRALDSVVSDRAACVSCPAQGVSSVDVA
GPR7 antag – human neuropeptides B/W receptor 1 antagonism; GPR7-expressing cells, fluorescence antagonist assay; inhibition, % at 4.4 µM; 290,000 compounds, 1.1% hits; in the data active = inhibition above about 16%, passing the limit was not always enough;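 note: cells stimulated with the agonist NPW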
GPR7 antag conf – confirmation of human GPR7 antagonists. shares compounds with GPR7 antag. GPR7-expressing cells, calcium fluorescence antagonist mode. inhibition, % at 4.4 µM. 2,400 compounds, 52% hits. AID 1952; in the data active = inhibition above about 24%;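 note: stimulated with the GPR7 agonist NPW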
MCHR1 antagonist – antagonizes human MCHR1, a GPR7 antagonist counter-screen; shares compounds with GPR7 antag; MCHR1-expressing cells, fluorescence antagonist assay; inhibition, % at 4.4 µM; 2,400 compounds, 62% hits; AID 2148; in the data active = inhibition above about 22%
Of the large screens only hits and unclear results are named; the others gave an inactive call (follow-up assays come after a bar, where shown). Sampled rows, rich in hits. Any-hit rate of the full collection: about 2.2%.

COc1ccc2cc3cc(C(=O)N4CC(C)CC(C)C4)oc3nc2c1 (centres undefined)	none
O=C(Nc1ccc([N+](=O)[O-])cc1)Nc1ccc(OC(F)F)c(Cl)c1	GPR7 antag 22.6 | GPR7 antag conf 72.5 | MCHR1 antagonist 74.8
Cc1ccc2c(c1)[C@@H]1CN(C)CC[C@@H]1N2S(=O)(=O)c1ccc([N+](=O)[O-])cc1	GPR7 antag 29.2 | GPR7 antag conf inactive | MCHR1 antagonist inactive
CCC(C)CCN1C(Nc2ccccc2)=NC[C@@H]1Cc1ccccc1 (some centres undefined)	none (no result: GPR7 antag) | MCHR1 antagonist inactive
CCCCCCN1C=CC(=C/C=C(\C#N)C(=O)OCC)C=C1	GPR7 antag 29.6 | GPR7 antag conf 46.5 | MCHR1 antagonist 63.7
C/C(=N/NC(=O)CN(c1ccccc1)S(=O)(=O)c1ccccc1)c1ccccc1O	none
O=C(Nc1ccc(Nc2ccccc2)cc1)c1ccc(Cl)cc1	none (no result: HCV NS3 hel inh, FID counter, GPR7 antag)
CSc1cccc(NC(=O)Nc2nc3c(C)cccc3s2)c1	none | GPR7 antag conf 33 | MCHR1 antagonist 76
O=C(O)c1ccc(CNS(=O)(=O)c2ccc3ccccc3c2)cc1	GPR7 antag 23 | GPR7 antag conf inactive | MCHR1 antagonist inactive
Cc1ccccc1OCCn1c(=O)sc2ccccc21	GPR7 antag 21.0 | GPR7 antag conf inactive | MCHR1 antagonist 36.6
COC(=O)C1=C(C)N(Cc2ccccc2)C(=NCc2ccc(OC)cc2)N[C@H]1c1cccc(F)c1	GPR7 antag 43.6 | GPR7 antag conf 50.7 | MCHR1 antagonist 41.0
CC(=C\c1ccccc1)/C=C1/SC(=S)N(C(C(=O)O)C(C)C)C1=O (centres undefined)	none (no result: HCV core dimer, GRK2 inh)
O=C(CN1C(=O)/C(=C\c2ccco2)SC1=S)Nc1ccc(O)cc1C(=O)O	none
O=C(NC1(C(F)(F)F)N=C2SCCN2C1=O)c1cccnc1 (centres undefined)	none
Cn1cc(S(=O)(=O)Nc2cccc3ccccc23)c(=O)n(C)c1=O	none
Cc1cc(C)n(/N=C/c2ccc(C(C)C)cc2)c(=O)c1C#N	none
CCOC(=O)C1CCN(S(=O)(=O)c2c(Cl)ccc3nonc23)CC1	GPR7 antag 44.4 | GPR7 antag conf 56.5 | MCHR1 antagonist 46.3
CCOc1ccccc1CN1CCN(CC2=Cc3cc(OC)ccc3OC2)CC1CCO (centres undefined)	GPR7 antag 31 | GPR7 antag conf inactive | MCHR1 antagonist inactive
CC1=C(C(=O)OC(C)C)C(c2ccccc2Cl)CC(=O)N1 (centres undefined)	none
COc1ccc(S(=O)(=O)N2CCOC2CNC(=O)C(=O)NCc2ccc3c(c2)OCO3)cc1OC (centres undefined)	none
CC(C)(C)NC(=O)c1oc2ccccc2c1COc1ccccc1	GPR7 antag 26 | GPR7 antag conf inactive | MCHR1 antagonist 35
CCOC(=O)c1ccc(N2CCCCC2)c(NS(=O)(=O)c2ccc(C)cc2)c1	GPR7 antag 25 (no result: DAGLB inh) | GPR7 antag conf inactive | MCHR1 antagonist 62
CC(=O)Nc1cccc(C(=O)/C=C/c2ccc(N(C)C)cc2)c1	GPR7 antag 29.5 | GPR7 antag conf 60.4 | MCHR1 antagonist 61.6
CCOC(=O)/C(=C/c1c[nH]c2ccccc12)NC(C)=O	none
C=CCn1c(C(C)NC(=O)c2cccc(C)c2)n[nH]c1=S (centres undefined)	none
O=C(CN1C(=O)NC2(CCc3ccccc32)C1=O)Nc1ccccc1Cl (centres undefined)	none (no result: HCV NS3 hel inh, FID counter, HCV core dimer, GPR7 antag)
CC(=O)N1CCN(c2ccc(NC(=O)c3ccc([N+](=O)[O-])cc3Cl)cc2)CC1	none
O=C(O)c1ccc(Nc2ccc(F)c(F)c2)c([N+](=O)[O-])c1	GPR7 antag 36 | GPR7 antag conf inactive | MCHR1 antagonist inactive
Cc1cc2nccc(-c3ccc(Cl)cc3Cl)n2n1	none
Cc1cccc(C)c1N(CC(O)Cn1c2ccccc2c2ccccc21)S(C)(=O)=O (centres undefined)	GPR7 antag 29 | GPR7 antag conf 37 | MCHR1 antagonist 36
Cn1cc(CN2CCCC(C(=O)Nc3cccc(-n4cccn4)c3)C2)cn1 (centres undefined)	none
Cc1ccc(-c2csc(NC(=O)C3CCN(S(=O)(=O)c4cccs4)CC3)n2)cc1	GPR7 antag 39 | GPR7 antag conf 43 | MCHR1 antagonist 57
CN(Cc1ccco1)C(=O)CSc1nc(C2CC2)n(-c2ccccc2)n1	none (no result: HCV NS3 hel inh, FID counter, HCV core dimer, GRK2 inh, GPR7 antag)
C/C(=N/OC(=O)c1ccc(Cl)cc1Cl)c1oc(C)nc1C	none
O=C(Nc1ccc(Cc2ccncc2)cc1)c1cccc([N+](=O)[O-])c1	none
Cc1cc(C)nc(/N=C(\N)Nc2ccc(OCc3ccccc3)cc2)n1	GPR7 antag 101 | GPR7 antag conf 99 | MCHR1 antagonist 107
Cc1ccc(Oc2ccc(OCC(=O)NC3CCS(=O)(=O)C3)cc2)cc1 (centres undefined)	none
Cc1ccc(C(=O)NC2CCCc3ccccc32)cc1[N+](=O)[O-] (centres undefined)	GPR7 antag 34 | GPR7 antag conf 25 | MCHR1 antagonist 55
CC(CCn1cccn1)NC(=O)c1cc(COc2ccc(F)cc2Cl)on1 (centres undefined)	GPR7 antag 34 | GPR7 antag conf inactive | MCHR1 antagonist inactive
O=C(Nc1ccnn1C1CCN(Cc2cc3ccccc3[nH]2)CC1)C1CCOC1 (centres undefined)	GPR7 antag 82 | GPR7 antag conf 53 | MCHR1 antagonist 74
COc1ccc(N(C(=O)c2ccco2)C(C(=O)NC2CCCC2)c2cc(OC)c(OC)c(OC)c2)cc1 (centres undefined)	none
N#CC1=C(N)Oc2c(ccc3cccnc23)C1c1cccnc1 (centres undefined)	none
Cc1ccc(NC(=O)c2ccc(CN3CCc4ccccc4C3)cc2)cc1	none
CS(=O)(=O)N(CC(=O)N1CCN(Cc2ccc3c(c2)OCO3)CC1)Cc1ccc(Cl)cc1	GPR7 antag 25 | GPR7 antag conf 38 | MCHR1 antagonist 56
CCCCN(CCCC)S(=O)(=O)c1ccc(NC(=O)c2ccc([N+](=O)[O-])cc2Cl)cc1	GPR7 antag 22.8 | GPR7 antag conf 49.9 | MCHR1 antagonist 72.6
COc1ccc(F)cc1C(=O)C1CCCN(Cc2cn(C)c3ccccc23)C1 (centres undefined)	GPR7 antag 24 | GPR7 antag conf 33 | MCHR1 antagonist 30
Cc1ccc(S(=O)(=O)Nc2ccccc2C(=O)Nc2nc(-c3ccc(F)cc3)cs2)cc1	none
OCc1ccccc1N=c1ssnc1Cl	GPR7 antag 31.1 (no result: DAGLB inh) | GPR7 antag conf inactive | MCHR1 antagonist inactive
CCOc1ccc(C(=O)/C=C/c2ccc(SC)cc2)cc1	GPR7 antag 36.8 | GPR7 antag conf 41.4 | MCHR1 antagonist 44.9
CC1CC(=Cc2ccc([N+](=O)[O-])cc2)C(=O)O1 (centres undefined)	none (no result: HCV NS3 hel inh, FID counter, HCV core dimer, GRK2 inh, GPR7 antag)
CCSc1nsc(NC(=O)Nc2ccccc2Cl)n1	none (no result: HCV NS3 hel inh, FID counter, HCV core dimer, GRK2 inh, GPR7 antag)
